Activity calls are given as the source filed them.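 How the source made its calls, unless noted: active means Her2 level under about 52% in both replicate screens, with viability over 70% of control (limit read from the data); inconclusive means Her2 under the limit in one screen only, or viability under 70%; inactive means Her2 level above the set limit.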
Tests used:
[1] = Her2 expression decrease, cell viability multiplex – SKBR3 breast tumor cells, AlphaScreen, ATP viability, primary screen (AID 461); conditions: SKBR3 Her2 protein level, 18-24 h, measured here: SKBR3 viability, ATP luminescence, at 10 µM;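 on Her2 level: lower value means less Her2 protein in the cells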;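 on viability: percent of carrier control wells set as 100% viability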
[2] = biological target: Receptor tyrosine-protein kinase erbB-2 (Homo sapiens) (UniProt P04626); assay: as above; conditions: 18-24 h, at 10 µM, stronger effect = lower value
[3] = reduced viability of SK-BR-3 breast cancer cells – cell-based, 24 h, human, pilot screen (AID 572;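 active means viability at or below 10% of carrier control in both of two separate runs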;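 further: compound exposure lasted between 18 and 24 h rather than exactly 24 h; 100% = carrier-treated control wells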); conditions: SK-BR-3 viability, CellTiter-Glo luminescence, at 10 µM, stronger effect = lower value
[4] = HUVEC growth inhibition – cell-based, human, primary screen (AID 575;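 active means viability at or below 30% in both replicate assays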;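 further: 100% = median of untreated cell wells with 0.1% DMSO on each plate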); conditions: HUVEC proliferation, CellTiter-Glo luminescence, 72 h; at 10 µM; stronger effect = lower value
Summary of the method: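 Test system: primary human umbilical vein endothelial cells. Quantity: 1250 cells/well. Compound: single 10 µM dose, 0.1% DMSO, from 5x medium stock. Timing: 72 h treatment at 37 °C. Detection: ATP-based CellTiter-Glo luminescent read. Benchmarks: vehicle and MePR control wells. Format: 384-well plates coated with collagen.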

[5] = MRP1 drug-resistance reversers in H69AR cells – cell-based, doxorubicin co-treatment, pilot screen (AID 601;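 active means viability loss from added drug above about 55%, and viability with drug at most 40%, in both replicates, limit read from the data, passing the limit was not always enough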); conditions: CellTiter-Glo, 72 h, at 10 µM; for differential viability (reversal): stronger effect = higher value
[6] = yeast transport mutant growth inhibition pilot in 384-well plates, post-Golgi transport modulator project (AID 636; in the data active means inhibition above about 31%); conditions: absorbance 615 nm, about 18 h, stronger effect = higher value
[7] = growth suppression of yeast trafficking mutant, preliminary HTS, modulators of trafficking downstream of Golgi apparatus project, 1536-format plate, OD 615 nm (AID 637; in the data active means inhibition above about 30%); conditions: yeast transport mutant growth, absorbance 615 nm, 18 h; stronger effect = higher value
[8] = H69AR cell proliferation blockers – human, duplicate replicates, primary screen (AID 580;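 active means viability at or under a set limit in both replicates, limit being median viability minus 3 SD, cut at about 48% in these data, passing the limit was not always enough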;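 further: 100% = mean luminescence of untreated wells and 0% = no signal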); conditions: H69AR lung tumor cells viability, ATP luminescence, 72 h; at 10 µM; stronger effect = lower value
[9] = H69AR cells + 2 uM doxorubicin, measured here: viability with 2 uM doxorubicin, stronger effect = lower value
[10] = H69AR cells, compound alone cytotoxicity

Chain of Receptor tyrosine-protein kinase erbB-2 (Homo sapiens) (P04626 whole entry, looked up): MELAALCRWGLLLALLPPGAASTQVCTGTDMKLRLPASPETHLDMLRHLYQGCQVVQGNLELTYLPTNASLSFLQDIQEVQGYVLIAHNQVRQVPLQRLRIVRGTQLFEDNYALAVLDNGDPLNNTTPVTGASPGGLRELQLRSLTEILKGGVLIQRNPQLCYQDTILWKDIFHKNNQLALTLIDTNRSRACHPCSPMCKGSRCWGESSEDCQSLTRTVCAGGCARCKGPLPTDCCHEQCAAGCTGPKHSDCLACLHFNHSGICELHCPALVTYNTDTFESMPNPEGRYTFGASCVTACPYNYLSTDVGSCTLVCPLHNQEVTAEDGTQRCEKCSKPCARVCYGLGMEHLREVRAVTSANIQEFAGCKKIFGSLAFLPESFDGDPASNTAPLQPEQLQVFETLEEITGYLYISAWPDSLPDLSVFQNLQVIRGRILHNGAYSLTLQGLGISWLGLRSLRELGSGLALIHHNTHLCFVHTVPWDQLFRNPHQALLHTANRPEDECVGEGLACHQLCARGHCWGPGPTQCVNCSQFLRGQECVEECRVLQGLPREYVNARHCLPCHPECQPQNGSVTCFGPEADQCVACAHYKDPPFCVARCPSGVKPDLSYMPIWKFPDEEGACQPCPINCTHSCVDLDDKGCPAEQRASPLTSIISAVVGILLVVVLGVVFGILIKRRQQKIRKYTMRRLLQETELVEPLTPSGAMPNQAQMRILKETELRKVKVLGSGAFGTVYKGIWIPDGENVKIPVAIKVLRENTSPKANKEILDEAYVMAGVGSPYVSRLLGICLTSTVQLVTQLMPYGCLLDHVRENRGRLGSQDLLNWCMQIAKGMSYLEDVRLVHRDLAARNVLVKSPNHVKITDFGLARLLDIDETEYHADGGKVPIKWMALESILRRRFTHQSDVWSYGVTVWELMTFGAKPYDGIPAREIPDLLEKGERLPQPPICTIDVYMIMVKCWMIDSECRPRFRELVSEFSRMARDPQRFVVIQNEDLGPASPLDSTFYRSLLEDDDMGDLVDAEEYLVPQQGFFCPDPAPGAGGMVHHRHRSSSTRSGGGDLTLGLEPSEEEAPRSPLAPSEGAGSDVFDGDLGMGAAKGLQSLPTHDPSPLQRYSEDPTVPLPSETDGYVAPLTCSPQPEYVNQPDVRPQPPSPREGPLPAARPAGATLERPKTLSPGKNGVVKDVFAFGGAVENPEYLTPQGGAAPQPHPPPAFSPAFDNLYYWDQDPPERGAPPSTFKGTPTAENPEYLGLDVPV

Compound | viability [1] [%] | Her2 level [2] | viability [3] | viability [4] | differential viability (reversal) ([5]; H69AR cells + 2 uM doxorubicin) | viability [5, 9] [%] | viability [5, 10] [%] | inhibition [6] | inhibition [7] | viability [8]
Cc1ccc2c(c1)c1c(n2CC(O)Cn2c(C)nc3ccccc32)/C(=N\O)CCC1 (centres undefined) | 108 | 76.5% (inactive) | 108% (inactive) | 1.52% (active) | -12.7% (inactive) | 44.1 | 31.5 | -4.27% (inactive) | 15.4% (inactive) | –
O=S(=O)(Nc1ccc2c(c1)OCO2)c1ccc(Br)s1 | 92 | 79% (inactive) | 92% (inactive) | – | 0.44% (inactive) | 96.3 | 96.8 | -4.47% (inactive) | -10.7% (inactive) | 96.8% (inactive)
COc1ccc(C)cc1NC(=O)CCC(=O)Nc1ccc2nc(N3CCN(C)CC3)cc(C)c2c1 | 70.5 | 123% (inactive) | 70.5% (inactive) | – | 6.93% (inactive) | 86.2 | 93.2 | 3.95% (inactive) | -6.17% (inactive) | 93.2% (inactive)
Cc1ccc(C)c(-c2nc3ccc(N)cc3[nH]2)c1 | 122 | 101% (inactive) | 122% (inactive) | 68.3% (inactive) | -15.6% (inactive) | 68.3 | 52.8 | -6.35% (inactive) | 5.67% (inactive) | –
CO[C@H]1C=CO[C@@]2(C)Oc3c(C)c(O)c4c(O)c(c(C=NN5CCN(C)CC5)c(O)c4c3C2=O)NC(=O)C(C)=CC=C[C@H](C)[C@H](O)[C@@H](C)[C@@H](O)[C@@H](C)[C@H](OC(C)=O)[C@@H]1C | 90.5 | 85.5% (inactive) | 90.5% (inactive) | – | 1.53% (inactive) | 87.3 | 88.9 | – | – | 88.9% (inactive)
CC(=O)N1CCN(c2ccc(NC(=O)c3ccc(C(C)(C)C)cc3)cc2)CC1 | 74.5 | 94% (inactive) | 74.5% (inactive) | 38.7% (inactive) | -12.4% (inactive) | 56.6 | 44.2 | -6.08% (inactive) | -11.3% (inactive) | –
CCOc1ccc2nc(NC(=O)C(NS(=O)(=O)c3cccs3)C(C)C)sc2c1 (centres undefined) | 116 | 68.5% (inactive) | 116% (inactive) | – | 11.7% (inactive) | 75 | 86.7 | 0% (inactive) | -1.9% (inactive) | 86.7% (inactive)
Cc1ccc(C(=O)/C=C/Nc2cccc(O)c2)cc1 | 111 | 76% (inactive) | 111% (inactive) | – | 3.02% (inactive) | 82.1 | 85.1 | -7.03% (inactive) | -1.83% (inactive) | 85.1% (inactive)
Cc1c(C(=O)NC2CCCc3ccccc32)oc2ccc(S(=O)(=O)N3CCOCC3)cc12 (centres undefined) | 94.5 | 89.5% (inactive) | 94.5% (inactive) | 84.9% (inactive) | 1.53% (inactive) | 50.7 | 52.2 | -2% (inactive) | 1.29% (inactive) | –

— PubChem BioAssay
